{
  "source": "paper PMC5291243",
  "about": "(Nucleic Acids Research, 2016)",
  "key": {"[1]": {"target": "ING1 PHD finger (UniProt Q9UK53)", "experiment": "in vitro peptide binding, probably NMR titration", "details": "reference: H3K4me3 peptide (reference implied); sites T3,T6"}, "[2]": {"target": "T1, ING1 PHD finger (Homo sapiens, UniProt Q9UK53)", "T1 sequence (Q9UK53 200-279 isoform Q9UK53-2)": "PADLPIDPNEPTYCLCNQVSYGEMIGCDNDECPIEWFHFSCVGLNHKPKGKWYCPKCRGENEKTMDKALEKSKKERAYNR", "experiment": "1H,15N HSQC NMR titration", "assay_type": "binding", "details": "298K, peptide aa 1–12 of H3"}, "[3]": {"target": "DIDO PHD finger (aa 260–325) (UniProt Q9BTC0)", "sequence (Q9BTC0 260-325)": "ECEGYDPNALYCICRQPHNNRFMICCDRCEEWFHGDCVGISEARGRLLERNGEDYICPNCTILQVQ", "experiment": "other fluorescence titration"}, "[4]": {"target": "BPTF PHD finger (UniProt Q12830)", "experiment": "histone peptide microarray", "details": "reference: H3K4me3 peptide"}, "[5]": {"target": "DIDO PHD finger (UniProt Q9BTC0)", "experiment": "histone peptide microarray", "details": "reference: H3K4me3 peptide"}, "[6]": {"target": "ING1 PHD finger (UniProt Q9UK53)", "experiment": "histone peptide microarray", "details": "reference: H3K4me3 peptide"}, "[7]": {"target": "PHF8 PHD finger (UniProt Q9UPP1)", "experiment": "histone peptide microarray", "details": "reference: H3K4me3 peptide"}, "[8]": {"target": "Rag2 PHD finger (UniProt P21784)", "experiment": "histone peptide microarray", "details": "reference: H3K4me3 peptide"}, "[9]": {"target": "Taf3 PHD finger (UniProt Q5HZG4)", "experiment": "histone peptide microarray", "details": "reference: H3K4me3 peptide"}, "[10]": {"target": "BPTF PHD finger (UniProt Q12830)", "experiment": "biotin-peptide pull-down of GST-reader, anti-GST blot", "details": "reference: H3K4me3 peptide; sites T3"}, "[11]": {"target": "DIDO PHD finger (UniProt Q9BTC0)", "experiment": "biotin-peptide pull-down of GST-reader, anti-GST blot", "details": "reference: H3K4me3 peptide; sites T3"}, "[12]": {"target": "ING1 PHD finger (UniProt Q9UK53)", "experiment": "biotin-peptide pull-down of GST-reader, anti-GST blot", "details": "reference: H3K4me3 peptide; sites T3"}, "[13]": {"target": "KDM4A double Tudor domain (DTD) (UniProt O75164)", "experiment": "biotin-peptide pull-down of GST-reader, anti-GST blot", "details": "reference: H3K4me3 peptide; sites T3"}, "[14]": {"target": "PHF8 PHD finger (UniProt Q9UPP1)", "experiment": "biotin-peptide pull-down of GST-reader, anti-GST blot", "details": "reference: H3K4me3 peptide; sites T3"}, "[15]": {"target": "Rag2 PHD finger (UniProt P21784)", "experiment": "biotin-peptide pull-down of GST-reader, anti-GST blot", "details": "reference: H3K4me3 peptide"}, "[16]": {"target": "Taf3 PHD finger (UniProt Q5HZG4)", "experiment": "biotin-peptide pull-down of GST-reader, anti-GST blot", "details": "reference: H3K4me3 peptide; sites T3"}, "[17]": {"system": "RPE-1 cells", "experiment": "Confocal fluorescence microscopy of Haspin inhibitor-treated RPE-1 cells", "assay_type": "cell-based", "details": "24 h", "method_in_brief": "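RPE-1 cells were grown on glass coverslips in DMEM/F12 with 10% FCS to 70% confluence. They were treated 24 h with the Haspin inhibitor from a 500 μM DMSO stock; controls got solvent only. Cells were fixed in 4% formaldehyde, permeabilized in 0.5% Triton X-100, and immunostained for DIDO, ING1 and H3K4me3, with DAPI counterstain. Single confocal layers were imaged with sequential excitation.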"}, "[18]": {"target": "T2, PHF8 PHD finger (aa 37–106) (UniProt Q9UPP1 37-106, uniformly 15N-labelled for NMR)", "T2 sequence (looked up)": "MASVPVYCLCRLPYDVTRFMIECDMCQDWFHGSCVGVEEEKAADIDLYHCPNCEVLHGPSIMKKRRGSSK", "experiment": "other fluorescence titration"}},
  "note": "Non-standard residues stand in square brackets, D forms with d. No end group written: not given here. Lys(Me3) = C[N+](C)(C)CCCC[C@H](N)C(=O)O; pT = C[C@@H](OP(=O)(O)O)[C@H](N)C(=O)O",
  "data": [
    {"molecule": "histone H3 (from UniProt P68431) H3T3phK4me3T6ph peptide", "values": [
      {"measurement": "binding against the reference", "setting": "[1]", "result": "weaker"}
    ]},
    {"molecule": "H3T3phK4me3T6ph: triple PTM-containing peptide", "values": [
      {"measurement": "CSPs / binding to ING1 PHD finger", "setting": "[2]", "result": "markedly reduced"}
    ]},
    {"molecule": "H3K4me3T6ph peptide (aa 1–12 of histone H3) (from UniProt P68431 2-13)", "values": [
      {"measurement": "Kd", "setting": "[3]", "result": 5500, "unit": "nM"}
    ]},
    {"molecule": "histone H3 1-20 (from UniProt P68431) H3T3phK4me3 peptide", "values": [
      {"measurement": "binding against the reference", "setting": "[4]; sites T3", "result": "weaker"},
      {"measurement": "binding against the reference", "setting": "[5]; sites T3", "result": "weaker"},
      {"measurement": "binding against the reference", "setting": "[6]; sites T3", "result": "weaker"},
      {"measurement": "binding against the reference", "setting": "[7]; sites T3", "result": "weaker"},
      {"measurement": "binding against the reference", "setting": "[8]; sites T3", "result": "weaker"},
      {"measurement": "binding against the reference", "setting": "[9]; sites T3", "result": "weaker"},
      {"measurement": "binding against the reference", "setting": "[10]", "result": "weaker"},
      {"measurement": "binding against the reference", "setting": "[11]", "result": "weaker"},
      {"measurement": "binding against the reference", "setting": "[12]", "result": "weaker"},
      {"measurement": "binding against the reference", "setting": "[13]", "result": "weaker"},
      {"measurement": "binding against the reference", "setting": "[14]", "result": "weaker"},
      {"measurement": "binding against the reference", "setting": "[15]; sites T3", "result": "weaker"},
      {"measurement": "binding against the reference", "setting": "[16]", "result": "weaker"}
    ]},
    {"molecule": "H3K4me3 peptide (aa 1–12 of H3) (from UniProt P68431 2-13)", "values": [
      {"measurement": "Kd", "setting": "[3]", "result": 1100, "unit": "nM"}
    ]},
    {"molecule": "histone H3 1-20 (from UniProt P68431) H3K4me3T6ph peptide", "values": [
      {"measurement": "binding against the reference", "setting": "[4]; sites T6", "result": "weaker"},
      {"measurement": "binding against the reference", "setting": "[5]; sites T6", "result": "weaker"},
      {"measurement": "binding against the reference", "setting": "[6]; sites T6", "result": "weaker"},
      {"measurement": "binding against the reference", "setting": "[7]; sites T6", "result": "weaker"},
      {"measurement": "binding against the reference", "setting": "[8]; sites T6", "result": "weaker"},
      {"measurement": "binding against the reference", "setting": "[9]; sites T6", "result": "weaker"},
      {"measurement": "binding against the reference", "setting": "[15]; sites T6", "result": "weaker"}
    ]},
    {"molecule": "CCCNc1ccc2ncc(-c3ccc4[nH]ncc4c3)n2n1", "note": "[CHR6494]", "values": [
      {"measurement": "DIDO and ING1 attachment to chromatin", "setting": "[17]; 1 μM", "result": "only a portion of these proteins remained attached to chromatin"},
      {"measurement": "H3T3ph level in prophase", "setting": "[17]; 1 μM", "result": "pronounced reduction of H3T3ph in prophase"},
      {"measurement": "DIDO and ING1 localization on chromatin", "setting": "[17]; 2 μM", "result": "co-localization of DIDO and ING1 on poorly condensed H3K4me-positive chromatin"},
      {"measurement": "completion of mitosis", "setting": "[17]; 2 μM", "result": "unable to complete mitosis"}
    ]},
    {"molecule": "ART[Lys(Me3)]QTARKSTG (peptide, UniProt P68431 2-13, looked up)", "note": "[H3K4me3 peptide (aa 1–12 of H3)]", "values": [
      {"measurement": "Kd", "setting": "[18]", "result": 2500, "unit": "nM"}
    ]},
    {"molecule": "ART[Lys(Me3)]Q[pT]ARKSTG (peptide, UniProt P68431 2-13, looked up)", "note": "[H3K4me3T6ph peptide (aa 1–12 of histone H3)]", "values": [
      {"measurement": "fold reduction of binding against H3K4me3", "setting": "[18]", "result": 2, "unit": "fold"}
    ]}
  ]
}
